# What was measured:
# Rattus norvegicus [1] = assay: Antiinflammatory in SKF-525A pretreated Wistar rat assessed as inhibition of carrageenan-induced paw edema at 100 mg/kg, po after 4 hrs; assay type: functional
# Rattus norvegicus [2] = assay: Antiinflammatory activity in Wistar rat assessed as inhibition of carrageenan-induced paw edema at 100 mg/kg, after 4 hrs; assay type: functional
# How it was run: (§1)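 Male Wistar rats (170 ± 20 g) dosed orally: test agents at 100 mg/kg, reference at 10 mg/kg. One hour later, 0.1 ml of 1% carrageenan injected subplantar into the right hind paw.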
# Rattus norvegicus [3] = assay: Antipyretic activity against LPS-induced pyresis in Wistar rat assessed as change in rectal temperature at 100 mg/kg, po after 5 hrs; assay type: functional
# How it was run: (§2)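 Male Wistar rats (170 ± 20 g) dosed orally: test agents at 100 mg/kg, indomethacin and aspirin at 10 mg/kg and 100 mg/kg. Half an hour later, LPS in apyrogenic saline given at 100 µg/kg i.p. Rectal temperature taken by telethermometer probe immediately before LPS and hourly from 1 to 7 h after. Change in temperature reported; means ± SEM, n = 6.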
# Rattus norvegicus [4] = assay: Antiinflammatory activity in Wistar rat assessed as inhibition of carrageenan-induced paw edema at 100 mg/kg, after 6 hrs; assay type: functional; how it was run: as §1
# Rattus norvegicus [5] = assay: Antiinflammatory in SKF-525A pretreated Wistar rat assessed as inhibition of carrageenan-induced paw edema at 100 mg/kg, po after 1 hr; assay type: functional
# Rattus norvegicus [6] = assay: Antipyretic activity against LPS-induced pyresis in Wistar rat assessed as change in rectal temperature at 100 mg/kg, po after 4 hrs; assay type: functional; how it was run: as §2
# Rattus norvegicus [7] = assay: Antipyretic activity against LPS-induced pyresis in Wistar rat assessed as change in rectal temperature at 100 mg/kg, po after 1 hr; assay type: functional; how it was run: as §2
# Rattus norvegicus [8] = assay: Antiinflammatory in SKF-525A pretreated Wistar rat assessed as inhibition of carrageenan-induced paw edema at 100 mg/kg, po after 24 hrs; assay type: functional
# Rattus norvegicus [9] = assay: Antiinflammatory activity in Wistar rat assessed as inhibition of carrageenan-induced paw edema at 100 mg/kg, after 2 hrs; assay type: functional; how it was run: as §1
# Rattus norvegicus [10] = assay: Antipyretic activity against LPS-induced pyresis in Wistar rat assessed as change in rectal temperature at 100 mg/kg, po after 3 hrs; assay type: functional; how it was run: as §2
# Rattus norvegicus [11] = assay: Antiinflammatory activity in Wistar rat assessed as inhibition of carrageenan-induced paw edema at 100 mg/kg, after 3 hrs; assay type: functional; how it was run: as §1
# Rattus norvegicus [12] = assay: Toxicity in 24 hrs fasted Wistar rat assessed as ulcer index at 100 mg/kg, po after 6 hrs; assay type: organism-based; parameters: dose 100 mg/kg, route oral; conditions: in vivo
# How it was run: (§3)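 Male Wistar rats (175 ± 25 g) fasted 24 h and dosed orally. Acute arm: test agents at 100 mg/kg, indomethacin at 30 mg/kg; rats killed after 6 h, stomachs opened along the greater curvature and scored for ulcers. Chronic arm: 14-day dosing, stomachs examined post mortem at the end of the arthritis study. Ulcer index means ± SEM, n = 4.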
# Rattus norvegicus [13] = assay: Antipyretic activity against LPS-induced pyresis in Wistar rat assessed as change in rectal temperature at 100 mg/kg, po after 7 hrs; assay type: functional; how it was run: as §2
# Rattus norvegicus [14] = assay: Antiarthritic activity against adjuvant-induced arthritis in Wistar rat assessed as inhibition of paw edema at 100 mg/kg, po on day 3; assay type: functional; conditions: 72 h
# How it was run: (§4)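 Male Wistar rats (160 ± 10 g) dosed orally once daily for 14 days, from the day before injecting 0.1 ml Freund's complete adjuvant into the subplantar surface of the right hind paw. Paw swelling, including the uninjected left paw, and body weight recorded. Means ± SEM, n = 6; p < 0.05 versus control.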
# Mus musculus [15] = assay: Analgesic activity in Swiss Albino mouse assessed as inhibition of acetic acid-induced writhing responses at 100 mg/kg, po after 1 hr; assay type: functional
# How it was run: (§5)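 Mice dosed orally; one hour later injected i.p. with 1% v/v acetic acid at 0.1 ml/10 g. Writhings counted over 15 min, starting five minutes after injection. Means ± SEM, n = 6; p < 0.05 versus control group.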
# Rattus norvegicus [16] = assay: Antiinflammatory in SKF-525A pretreated Wistar rat assessed as inhibition of carrageenan-induced paw edema at 100 mg/kg, po after 6 hrs; assay type: functional
# Rattus norvegicus [17] = assay: Antiarthritic activity against adjuvant-induced arthritis in Wistar rat assessed as inhibition of paw edema at 100 mg/kg, po on day 13; assay type: functional; conditions: 312 h; how it was run: as §4
# Rattus norvegicus [18] = assay: Antipyretic activity against LPS-induced pyresis in Wistar rat assessed as change in rectal temperature at 100 mg/kg, po after 6 hrs; assay type: functional; how it was run: as §2
# Rattus norvegicus [19] = assay: Antiarthritic activity against adjuvant-induced arthritis in Wistar rat assessed as weight change at 100 mg/kg, po; assay type: functional; how it was run: as §4
# Rattus norvegicus [20] = assay: Antipyretic activity against LPS-induced pyresis in Wistar rat assessed as change in rectal temperature at 100 mg/kg, po after 2 hrs; assay type: functional; how it was run: as §2
# Rattus norvegicus [21] = assay: Antiinflammatory activity in Wistar rat assessed as inhibition of carrageenan-induced paw edema at 100 mg/kg, after 1 hr; assay type: functional; how it was run: as §1
# Rattus norvegicus [22] = assay: Antiinflammatory in SKF-525A pretreated Wistar rat assessed as inhibition of carrageenan-induced paw edema at 100 mg/kg, po after 3 hrs; assay type: functional
# Rattus norvegicus [23] = assay: Antiinflammatory in SKF-525A pretreated Wistar rat assessed as inhibition of carrageenan-induced paw edema at 100 mg/kg, po after 2 hrs; assay type: functional
# Rattus norvegicus [24] = assay: Antiinflammatory activity in Wistar rat assessed as inhibition of carrageenan-induced paw edema at 100 mg/kg, after 24 hrs; assay type: functional; how it was run: as §1
# Mus musculus [25] = assay: Analgesic activity in Swiss Albino mouse assessed as number of acetic acid-induced writhing at 100 mg/kg, po after 1 hr relative to control; assay type: functional; how it was run: as §5
# Rattus norvegicus [26] = assay: Antiarthritic activity against adjuvant-induced arthritis in Wistar rat assessed as inhibition of paw edema at 100 mg/kg, po on day 8; assay type: functional; conditions: 192 h; how it was run: as §4
# Rattus norvegicus [27] = assay: Toxicity in 24 hrs fasted Wistar rat assessed as ulcer index at 30 mg/kg, po after 6 hrs; assay type: organism-based; parameters: dose 30 mg/kg, route oral; conditions: in vivo; how it was run: as §3
# Rattus norvegicus [28] = assay: Antiarthritic activity against adjuvant-induced arthritis in Wistar rat assessed as inhibition of paw edema at 10 mg/kg, po on day 8; assay type: functional; conditions: 192 h; how it was run: as §4
# Rattus norvegicus [29] = assay: Antiinflammatory activity in Wistar rat assessed as inhibition of carrageenan-induced paw edema at 10 mg/kg, after 24 hrs; assay type: functional; how it was run: as §1
# Rattus norvegicus [30] = assay: Toxicity in 24 hrs fasted Wistar rat assessed as ulcer index […], po after 14 days; assay type: organism-based; parameters: route oral; conditions: in vivo, 336 h; how it was run: as §3
# Rattus norvegicus [31] = species: Rattus norvegicus; assay: animal or person; conditions: Wistar, 2 h, read-out: Inhibition
# Rattus norvegicus [32] = assay: Antiinflammatory activity in Wistar rat assessed as inhibition of carrageenan-induced paw edema at 10 mg/kg, after 1 hr; assay type: functional
# How it was run: (§6)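 Male Wistar rats, 170 ± 20 g, dosed orally; 0.1 ml of 1% carrageenan injected into the right hind paw subplantar region 1 h after dosing. Paw volume read by plethysmometer at 0, 1, 2, 3, 4, 6 and 24 h after carrageenan. Percent inhibition of edema is calculated against the control group. n = 6, mean ± SEM.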
# Rattus norvegicus [33] = assay: Antiinflammatory activity in Wistar rat assessed as inhibition of carrageenan-induced paw edema at 10 mg/kg, after 6 hrs; assay type: functional; how it was run: as §1
# Rattus norvegicus [34] = assay: Antiarthritic activity against adjuvant-induced arthritis in Wistar rat assessed as inhibition of paw edema at 10 mg/kg, po on day 3; assay type: functional; conditions: 72 h; how it was run: as §4
# Rattus norvegicus [35] = assay: Antiarthritic activity against adjuvant-induced arthritis in Wistar rat assessed as inhibition of paw edema at 10 mg/kg, po on day 13; assay type: functional; conditions: 312 h; how it was run: as §4
# Rattus norvegicus [36] = assay: Antiarthritic activity against adjuvant-induced arthritis in Wistar rat assessed as weight change at 10 mg/kg, po; assay type: functional; how it was run: as §4
# Rattus norvegicus [37] = assay: Antiinflammatory activity in Wistar rat assessed as inhibition of carrageenan-induced paw edema at 10 mg/kg, after 3 hrs; assay type: functional; how it was run: as §6
# Rattus norvegicus [38] = assay: Antiinflammatory activity in Wistar rat assessed as inhibition of carrageenan-induced paw edema at 10 mg/kg, after 4 hrs; assay type: functional; how it was run: as §6
compound,measurement,setting,value
COc1cc2c(cc1OC)C(CC(=O)Nc1ccc(Cl)cc1)CC2 (configuration not stated),inhibition in vivo at 100 mg/kg,Rattus norvegicus [1],57.9%
same,inhibition in vivo at 100 mg/kg,Rattus norvegicus [2],60.9%
same,Activity,Rattus norvegicus [3],0.17 °C
same,inhibition in vivo at 100 mg/kg,Rattus norvegicus [4],61.1%
same,inhibition in vivo at 100 mg/kg,Rattus norvegicus [5],64.3%
same,Activity,Rattus norvegicus [6],-0.11 °C
same,Activity,Rattus norvegicus [7],-0.47 °C
same,inhibition in vivo at 100 mg/kg,Rattus norvegicus [8],68.2%
same,inhibition in vivo at 100 mg/kg,Rattus norvegicus [9],63%
same,Activity,Rattus norvegicus [10],-0.54 °C
same,inhibition in vivo at 100 mg/kg,Rattus norvegicus [11],60.9%
same,UI,Rattus norvegicus [12],0
same,Activity,Rattus norvegicus [13],0.4 °C
same,inhibition in vivo at 100 mg/kg,Rattus norvegicus [14],28.6%
same,inhibition in vivo at 100 mg/kg,Mus musculus [15],73.5%
same,inhibition in vivo at 100 mg/kg,Rattus norvegicus [16],59.6%
same,inhibition in vivo at 100 mg/kg,Rattus norvegicus [17],4.69%
same,Activity,Rattus norvegicus [18],0.41 °C
same,Activity,Rattus norvegicus [19],3.51 g
same,Activity,Rattus norvegicus [20],-1.69 °C
same,inhibition in vivo at 100 mg/kg,Rattus norvegicus [21],71.9%
same,inhibition in vivo at 100 mg/kg,Rattus norvegicus [22],56.7%
same,inhibition in vivo at 100 mg/kg,Rattus norvegicus [23],56.1%
same,inhibition in vivo at 100 mg/kg,Rattus norvegicus [24],70%
same,Activity,Mus musculus [25],9.17
same,inhibition in vivo at 100 mg/kg,Rattus norvegicus [26],8.08%
COc1ccc2c(c1)c(CC(=O)O)c(C)n2C(=O)c1ccc(Cl)cc1 [INDOMETHACIN],UI,Rattus norvegicus [27],31.37
same,Activity,Rattus norvegicus [3],0.3 °C
same,Activity,Rattus norvegicus [6],0.22 degrees C
same,Activity,Rattus norvegicus [7],-0.39 °C
same,inhibition in vivo at 10 mg/kg,Rattus norvegicus [28],43.9%
same,Activity,Rattus norvegicus [10],-0.11 °C
same,inhibition in vivo at 10 mg/kg,Rattus norvegicus [29],13.3%
same,UI,Rattus norvegicus [30],42
same,Activity,Rattus norvegicus [13],0.55 °C
same,inhibition in vivo at 100 mg/kg,Mus musculus [15],51.5%
same,inhibition in vivo at 10 mg/kg,Rattus norvegicus [31],58%
same,Activity,Rattus norvegicus [18],0.35 °C
same,inhibition in vivo at 10 mg/kg,Rattus norvegicus [32],50%
same,inhibition in vivo at 10 mg/kg,Rattus norvegicus [33],48.1%
same,Activity,Rattus norvegicus [20],-1.03 °C
same,inhibition in vivo at 10 mg/kg,Rattus norvegicus [34],37.5%
same,inhibition in vivo at 10 mg/kg,Rattus norvegicus [35],46.5%
same,Activity,Rattus norvegicus [36],5.68 g
same,inhibition in vivo at 10 mg/kg,Rattus norvegicus [37],65.2%
same,inhibition in vivo at 10 mg/kg,Rattus norvegicus [38],57.8%
same,Activity,Mus musculus [25],16.83

# Reference: ChEMBL document CHEMBL1138278, “Aromatic amide derivatives of 5,6-dimethoxy-2,3-dihydro-1H-inden(-1-yl)acetic acid as anti-inflammatory agents free of ulcerogenic liability” (Bioorg Med Chem Lett, 2007)
